In ChEMBL document CHEMBL4689842, “EUbOPEN Chemogenomics Library wave 1” (2021):

Test system: Fibroblast
Test: Multiplex assay against human fibroblast
Assay type: toxicity, cell-based
Procedure, shortened: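 On a CQ1 microscope at 37°C and 5% CO2, live cells were imaged after compound addition. They had been stained at seeding with Hoechst33342, BioTracker Green Microtubule Cytoskeleton Dye, MitoTracker Red and Annexin V Alexa Fluor 680. CellPathfinder machine-learning gating assigned cells to Hoechst high-intensity objects or normal cells, normal cells to healthy, pyknosed or fragmented nuclei, and pyknosed cells to mitotic or apoptotic. Tubulin, mitochondrial-mass and membrane-permeability phenotypes are per cents of healthy-nucleus cells.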

[1] = 12 h, 1 µM, compound concentration 1 uM, replicate 1
[2] = 12 h, 1 µM, compound concentration 1 uM, replicate 2
[3] = 12 h, 10 µM, compound concentration 10 uM, replicate 1
[4] = 12 h, 10 µM, compound concentration 10 uM, replicate 2
[5] = 24 h, 1 µM, compound concentration 1 uM, replicate 1
[6] = 24 h, 1 µM, compound concentration 1 uM, replicate 2
[7] = 24 h, 10 µM, compound concentration 10 uM, replicate 1
[8] = 24 h, 10 µM, compound concentration 10 uM, replicate 2
[9] = 48 h, 1 µM, compound concentration 1 uM, replicate 1
[10] = 48 h, 1 µM, compound concentration 1 uM, replicate 2
[11] = 48 h, 10 µM, compound concentration 10 uM, replicate 1
[12] = 48 h, 10 µM, compound concentration 10 uM, replicate 2

## CN(C)C(=O)N[C@H]1CC[C@H](CCN2CCN(c3cccc(Cl)c3Cl)CC2)CC1.Cl [CARIPRAZINE HYDROCHLORIDE]
[1]
  Population Apoptotic (%): 65%
  Population Fragmented Nuclei (%): 15%
  Population Healthy Nuclei (%): 51%
  Population Hoechst High Intensity Objects (%): 6%
  Population Membrane Permeable-Phenotype (%): 32%
  Population Mitochondria Different-Phenotype (%): 10%
  Population Mitotic Cells (%): 34%
  Population Normal (%): 93%
  Population Pyknosed Nuclei (%): 33%
  Population Tubulin-Different-Phenotype (%): 45%
  Total Cell Count: 83
[2]
  Population Apoptotic (%): 60%
  Population Fragmented Nuclei (%): 7%
  Population Healthy Nuclei (%): 84%
  Population Membrane Permeable-Phenotype (%): 6%
  Population Mitochondria Different-Phenotype (%): 29%
  Population Mitotic Cells (%): 40%
  Population Pyknosed Nuclei (%): 8%
  Population Tubulin-Different-Phenotype (%): 22%
  Total Cell Count: 61
[3]
  Population Apoptotic (%): 71%
  Population Fragmented Nuclei (%): 26%
  Population Healthy Nuclei (%): 38%
  Population Hoechst High Intensity Objects (%): 16%
  Population Membrane Permeable-Phenotype (%): 16%
  Population Mitochondria Different-Phenotype (%): 28%
  Population Mitotic Cells (%): 28%
  Population Normal (%): 83%
  Population Pyknosed Nuclei (%): 34%
  Population Tubulin-Different-Phenotype (%): 92%
  Total Cell Count: 155
[4]
  Population Apoptotic (%): 36%
  Population Fragmented Nuclei (%): 17%
  Population Healthy Nuclei (%): 57%
  Population Hoechst High Intensity Objects (%): 3%
  Population Membrane Permeable-Phenotype (%): 47%
  Population Mitochondria Different-Phenotype (%): 95%
  Population Mitotic Cells (%): 63%
  Population Normal (%): 96%
  Population Pyknosed Nuclei (%): 25%
  Population Tubulin-Different-Phenotype (%): 95%
  Total Cell Count: 79
[5]
  Population Apoptotic (%): 72%
  Population Fragmented Nuclei (%): 21%
  Population Healthy Nuclei (%): 49%
  Population Hoechst High Intensity Objects (%): 10%
  Population Membrane Permeable-Phenotype (%): 21%
  Population Mitochondria Different-Phenotype (%): 11%
  Population Mitotic Cells (%): 28%
  Population Normal (%): 89%
  Population Pyknosed Nuclei (%): 29%
  Population Tubulin-Different-Phenotype (%): 45%
  Total Cell Count: 95
[6]
  Population Apoptotic (%): 66%
  Population Fragmented Nuclei (%): 6%
  Population Healthy Nuclei (%): 84%
  Population Hoechst High Intensity Objects (%): 4%
  Population Membrane Permeable-Phenotype (%): 7%
  Population Mitochondria Different-Phenotype (%): 22%
  Population Mitotic Cells (%): 33%
  Population Normal (%): 95%
  Population Pyknosed Nuclei (%): 9%
  Population Tubulin-Different-Phenotype (%): 14%
  Total Cell Count: 67
[7]
  Population Apoptotic (%): 70%
  Population Fragmented Nuclei (%): 23%
  Population Healthy Nuclei (%): 54%
  Population Hoechst High Intensity Objects (%): 18%
  Population Membrane Permeable-Phenotype (%): 17%
  Population Mitochondria Different-Phenotype (%): 36%
  Population Mitotic Cells (%): 29%
  Population Normal (%): 81%
  Population Pyknosed Nuclei (%): 21%
  Population Tubulin-Different-Phenotype (%): 82%
  Total Cell Count: 190
[8]
  Population Apoptotic (%): 94%
  Population Healthy Nuclei (%): 55%
  Population Hoechst High Intensity Objects (%): 3%
  Population Membrane Permeable-Phenotype (%): 42%
  Population Mitochondria Different-Phenotype (%): 95%
  Population Mitotic Cells (%): 5%
  Population Normal (%): 96%
  Population Pyknosed Nuclei (%): 20%
  Population Tubulin-Different-Phenotype (%): 95%
  Total Cell Count: 87
[9]
  Population Apoptotic (%): 65%
  Population Fragmented Nuclei (%): 35%
  Population Healthy Nuclei (%): 46%
  Population Hoechst High Intensity Objects (%): 7%
  Population Membrane Permeable-Phenotype (%): 20%
  Population Mitochondria Different-Phenotype (%): 4%
  Population Mitotic Cells (%): 35%
  Population Normal (%): 92%
  Population Pyknosed Nuclei (%): 18%
  Population Tubulin-Different-Phenotype (%): 56%
  Total Cell Count: 117
[10]
  Population Apoptotic (%): 60%
  Population Fragmented Nuclei (%): 25%
  Population Healthy Nuclei (%): 69%
  Population Hoechst High Intensity Objects (%): 11%
  Population Membrane Permeable-Phenotype (%): 7%
  Population Mitochondria Different-Phenotype (%): 3%
  Population Mitotic Cells (%): 40%
  Population Normal (%): 88%
  Population Pyknosed Nuclei (%): 5%
  Population Tubulin-Different-Phenotype (%): 38%
  Total Cell Count: 103
[11]
  Population Apoptotic (%): 80%
  Population Fragmented Nuclei (%): 37%
  Population Healthy Nuclei (%): 53%
  Population Hoechst High Intensity Objects (%): 31%
  Population Membrane Permeable-Phenotype (%): 10%
  Population Mitochondria Different-Phenotype (%): 20%
  Population Mitotic Cells (%): 20%
  Population Normal (%): 68%
  Population Pyknosed Nuclei (%): 9%
  Population Tubulin-Different-Phenotype (%): 81%
  Total Cell Count: 235
[12]
  Population Apoptotic (%): 33%
  Population Fragmented Nuclei (%): 33%
  Population Healthy Nuclei (%): 63%
  Population Hoechst High Intensity Objects (%): 32%
  Population Membrane Permeable-Phenotype (%): 7%
  Population Mitochondria Different-Phenotype (%): 12%
  Population Mitotic Cells (%): 66%
  Population Normal (%): 67%
  Population Pyknosed Nuclei (%): 2%
  Population Tubulin-Different-Phenotype (%): 85%
  Total Cell Count: 162
